Laboratory results as given in ChEMBL document CHEMBL1149126, “3-phenyl-6-(2-pyridyl)methyloxy-1,2,4-triazolo[3,4-a]phthalazines and analogues: high-affinity gamma-aminobutyric acid-A benzodiazepine receptor ligands with alpha 2, alpha 3, and alpha 5-subtype binding selectivity over alpha 1” (J Med Chem, 2004).

Key:
[1] = molecular target: T1, GABA-A receptor; alpha-5/beta-3/gamma-2 (Homo sapiens, UniProt P18507+P28472+P31644); experiment: Binding affinity for human GABA-A receptor alpha-5-beta-3-gamma-2 subunits in L(tk-) cells; format: cell-based
T1 sequence (P18507 whole entry): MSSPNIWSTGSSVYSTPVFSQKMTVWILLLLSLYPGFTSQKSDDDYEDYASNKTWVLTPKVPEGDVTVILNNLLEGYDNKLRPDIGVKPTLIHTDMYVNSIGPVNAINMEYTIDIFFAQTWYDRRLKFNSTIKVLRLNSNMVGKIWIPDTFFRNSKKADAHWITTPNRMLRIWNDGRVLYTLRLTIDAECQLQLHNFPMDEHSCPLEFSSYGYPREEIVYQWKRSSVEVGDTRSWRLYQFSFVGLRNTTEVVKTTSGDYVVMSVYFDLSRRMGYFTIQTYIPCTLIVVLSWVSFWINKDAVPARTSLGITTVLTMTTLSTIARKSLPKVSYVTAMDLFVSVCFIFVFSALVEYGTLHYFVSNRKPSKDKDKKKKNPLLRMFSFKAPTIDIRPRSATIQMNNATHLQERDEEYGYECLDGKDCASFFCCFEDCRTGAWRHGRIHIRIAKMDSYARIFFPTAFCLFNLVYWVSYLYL
T1 sequence (P28472 whole entry): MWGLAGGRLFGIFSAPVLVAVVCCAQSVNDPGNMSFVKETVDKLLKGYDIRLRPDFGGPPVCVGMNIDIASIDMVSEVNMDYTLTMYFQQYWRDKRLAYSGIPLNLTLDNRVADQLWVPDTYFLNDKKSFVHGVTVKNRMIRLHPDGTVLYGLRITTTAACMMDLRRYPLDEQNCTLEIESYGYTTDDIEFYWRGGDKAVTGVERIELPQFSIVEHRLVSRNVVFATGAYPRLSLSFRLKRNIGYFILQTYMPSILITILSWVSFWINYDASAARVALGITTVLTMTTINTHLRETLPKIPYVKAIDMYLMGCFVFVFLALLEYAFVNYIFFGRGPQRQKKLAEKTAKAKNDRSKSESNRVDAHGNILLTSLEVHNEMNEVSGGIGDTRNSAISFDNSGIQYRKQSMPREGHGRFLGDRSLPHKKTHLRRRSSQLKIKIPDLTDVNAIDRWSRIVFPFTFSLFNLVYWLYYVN
T1 sequence (P31644 whole entry): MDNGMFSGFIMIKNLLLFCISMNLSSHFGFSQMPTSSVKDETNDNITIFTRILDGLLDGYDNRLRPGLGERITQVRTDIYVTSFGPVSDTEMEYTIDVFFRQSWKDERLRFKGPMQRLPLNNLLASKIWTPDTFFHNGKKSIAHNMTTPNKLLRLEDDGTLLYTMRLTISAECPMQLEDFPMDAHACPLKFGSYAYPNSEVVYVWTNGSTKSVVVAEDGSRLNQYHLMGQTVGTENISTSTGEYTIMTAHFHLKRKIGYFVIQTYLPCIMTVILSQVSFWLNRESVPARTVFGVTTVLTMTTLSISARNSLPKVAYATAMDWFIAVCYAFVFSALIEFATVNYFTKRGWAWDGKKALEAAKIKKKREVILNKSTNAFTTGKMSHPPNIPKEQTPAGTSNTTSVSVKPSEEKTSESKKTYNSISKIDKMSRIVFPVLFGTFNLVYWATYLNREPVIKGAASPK

[2] = molecular target: T2, GABA-A receptor; alpha-3/beta-3/gamma-2 (Homo sapiens) (UniProt P18507+P28472+P34903); experiment: Partial agonistic activity against GABA-A receptor alpha-3-beta-3-gamma-2 subunits; format: functional
[3] = molecular target: T3, GABA-A receptor; alpha-1/beta-3/gamma-2 (Homo sapiens, UniProt P14867+P18507+P28472); experiment: Binding affinity for human GABA-A receptor alpha-1-beta-3-gamma-2 subunits in L(tk-) cells
T3 sequence (P14867 whole entry): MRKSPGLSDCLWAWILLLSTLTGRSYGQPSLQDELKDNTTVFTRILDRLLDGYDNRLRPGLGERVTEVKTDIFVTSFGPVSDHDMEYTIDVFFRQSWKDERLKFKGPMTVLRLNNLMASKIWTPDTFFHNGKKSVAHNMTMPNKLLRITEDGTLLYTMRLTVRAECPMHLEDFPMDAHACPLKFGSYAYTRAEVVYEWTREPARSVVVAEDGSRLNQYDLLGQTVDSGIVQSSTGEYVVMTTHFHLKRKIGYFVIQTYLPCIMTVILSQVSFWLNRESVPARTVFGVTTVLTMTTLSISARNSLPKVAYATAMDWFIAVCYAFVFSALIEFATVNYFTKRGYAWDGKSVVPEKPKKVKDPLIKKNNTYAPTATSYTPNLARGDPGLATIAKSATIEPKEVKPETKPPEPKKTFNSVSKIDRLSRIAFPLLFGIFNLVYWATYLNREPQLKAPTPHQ
T3 sequence (P18507 whole entry): T1 sequence (P18507 whole entry)
T3 sequence (P28472 whole entry): T1 sequence (P28472 whole entry)

[4] = molecular target: T4, GABA-A receptor; alpha-5/beta-3/gamma-2 (Homo sapiens) (UniProt P18507+P28472+P31644); experiment: Efficacy at human GABA-A receptor alpha-5-beta-3-gamma-2 subunits
[5] = molecular target: T5, GABA-A receptor; alpha-2/beta-3/gamma-2 (Homo sapiens) (UniProt P18507+P28472+P47869); experiment: Partial agonistic activity against GABA-A receptor alpha-2-beta-3-gamma-2 subunits; format: functional
[6] = molecular target: T6, GABA-A receptor; alpha-1/beta-3/gamma-2 (Homo sapiens) (UniProt P14867+P18507+P28472); experiment: Partial agonistic activity against GABA-A receptor alpha-1-beta-3-gamma-2 subunits; format: functional
[7] = molecular target: T7, GABA-A receptor; alpha-3/beta-3/gamma-2 (Homo sapiens, UniProt P18507+P28472+P34903); experiment: Binding affinity for human GABA-A receptor alpha-3-beta-3-gamma-2 subunits in L(tk-) cells; format: cell-based
T7 sequence (P18507 whole entry): T1 sequence (P18507 whole entry)
T7 sequence (P28472 whole entry): T1 sequence (P28472 whole entry)
T7 sequence (P34903 whole entry): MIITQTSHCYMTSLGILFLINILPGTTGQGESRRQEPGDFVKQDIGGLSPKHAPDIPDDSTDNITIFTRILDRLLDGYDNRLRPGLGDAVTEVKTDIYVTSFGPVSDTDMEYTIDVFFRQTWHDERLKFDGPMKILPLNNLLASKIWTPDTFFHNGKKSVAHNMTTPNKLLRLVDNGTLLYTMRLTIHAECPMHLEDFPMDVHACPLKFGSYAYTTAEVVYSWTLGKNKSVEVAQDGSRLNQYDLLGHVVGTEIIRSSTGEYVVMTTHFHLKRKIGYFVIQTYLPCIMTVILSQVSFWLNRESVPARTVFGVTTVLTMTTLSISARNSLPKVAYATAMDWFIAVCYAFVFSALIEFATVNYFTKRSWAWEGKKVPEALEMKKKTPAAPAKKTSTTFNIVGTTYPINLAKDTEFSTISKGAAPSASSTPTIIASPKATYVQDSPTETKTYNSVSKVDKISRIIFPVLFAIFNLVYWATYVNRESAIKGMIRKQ

[8] = molecular target: T8, GABA-A receptor; alpha-2/beta-3/gamma-2 (Homo sapiens, UniProt P18507+P28472+P47869); experiment: Binding affinity for human GABA-A receptor alpha-2-beta-3-gamma-2 subunits in L(tk-) cells; format: cell-based
T8 sequence (P18507 whole entry): T1 sequence (P18507 whole entry)
T8 sequence (P28472 whole entry): T1 sequence (P28472 whole entry)
T8 sequence (P47869 whole entry): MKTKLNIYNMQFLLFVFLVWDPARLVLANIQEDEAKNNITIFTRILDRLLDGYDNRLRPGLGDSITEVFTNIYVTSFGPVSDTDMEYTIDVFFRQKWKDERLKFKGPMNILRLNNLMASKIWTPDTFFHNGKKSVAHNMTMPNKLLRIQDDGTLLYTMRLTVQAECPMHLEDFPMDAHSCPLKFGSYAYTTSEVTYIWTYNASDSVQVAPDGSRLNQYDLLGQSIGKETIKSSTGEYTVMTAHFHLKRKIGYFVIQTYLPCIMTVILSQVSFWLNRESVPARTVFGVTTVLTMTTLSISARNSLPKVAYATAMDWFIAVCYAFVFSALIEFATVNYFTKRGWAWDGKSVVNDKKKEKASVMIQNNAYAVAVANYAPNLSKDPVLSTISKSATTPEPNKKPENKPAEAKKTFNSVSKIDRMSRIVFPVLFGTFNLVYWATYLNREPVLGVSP

[9] = molecular target: T2, GABA-A receptor; alpha-3/beta-3/gamma-2 (Homo sapiens); experiment: Partial agonistic activity against GABA-A receptor alpha-3-beta-3-gamma-2
[10] = molecular target: T4, GABA-A receptor; alpha-5/beta-3/gamma-2 (Homo sapiens); experiment: Partial agonistic activity against GABA-A receptor alpha-5-beta-3-gamma-2 subunits; format: functional
[11] = molecular target: T6, GABA-A receptor; alpha-1/beta-3/gamma-2 (Homo sapiens); experiment: Inverse agonistic activity against GABA-A receptor alpha-1-beta-3-gamma-2 subunits; format: functional
[12] = molecular target: T6, GABA-A receptor; alpha-1/beta-3/gamma-2 (Homo sapiens); experiment: (§1) Maximum percent change compared to GABA EC20 against GABA-A alpha-1-beta-3-gamma-2 receptor; format: protein-complex assay
[13] = molecular target: T2, GABA-A receptor; alpha-3/beta-3/gamma-2 (Homo sapiens); experiment: (§2) Maximum percent change compared to GABA EC20 against GABA-A alpha-3-beta-3-gamma-2 receptor; format: functional
[14] = molecular target: T2, GABA-A receptor; alpha-3/beta-3/gamma-2 (Homo sapiens); experiment: Agonistic activity against GABA-A receptor alpha-3-beta-3-gamma-2; format: functional
[15] = molecular target: T5, GABA-A receptor; alpha-2/beta-3/gamma-2 (Homo sapiens); experiment: Maximum percent change compared to GABA EC20 against GABA-A alpha-2-beta-3-gamma-2 receptor; format: functional
[16] = molecular target: T4, GABA-A receptor; alpha-5/beta-3/gamma-2 (Homo sapiens); experiment: Maximum percent change compared to GABA EC20 against GABA-A alpha-5-beta-3-gamma-2 receptor; format: functional
[17] = molecular target: T2, GABA-A receptor; alpha-3/beta-3/gamma-2 (Homo sapiens); experiment: as §2; format: functional; remark: listed apart in the source
[18] = molecular target: T6, GABA-A receptor; alpha-1/beta-3/gamma-2 (Homo sapiens); experiment: as §1; format: functional
[19] = Half-life in rat at a dose of 3 mg/kg; format: ADME, organism-based; parameters: dose 3 mg/kg; conditions: in vivo
Procedure, shortened: (§3)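 Plasma concentrations were followed to derive peak level and half-life.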

[20] = Oral bioavailability in rat at a dose of 3 mg/kg; format: ADME, organism-based; conditions: in vivo, read-out: Bioavailabiility; procedure, shortened: as §3
[21] = Peak plasma concentration in rat at a dose of 3 mg/kg; format: ADME, organism-based; parameters: dose 3 mg/kg; conditions: read-out: Concentration; procedure, shortened: as §3
[22] = molecular target: T3, GABA-A receptor; alpha-1/beta-3/gamma-2; experiment: Binding affinity for human GABA-A receptor alpha-4-beta-3-gamma-2 subunits in L(tk-) cells; format: cell-based
[23] = molecular target: T2, GABA-A receptor; alpha-3/beta-3/gamma-2 (Homo sapiens); experiment: Inverse agonistic activity against GABA-A receptor alpha-3-beta-3-gamma-2 subunits; format: functional

Compound	Ki [1] [nM]	Ki [3] [nM]	Ki [7] [nM]	Ki [8] [nM]	Efficacy [13] [%]	Efficacy [15] [%]	Efficacy [16] [%]	Efficacy [18] [%]	also measured
Cc1cccc(COc2nn3c(-c4ccccc4)nnc3c3ccccc23)n1	2.5	8.4	1.2	8	–	–	–	–	Activity [2]: -8%; Efficacy [4]: 11%; Activity [5]: -4%; Activity [6]: 1%
Cc1cccc(COc2nn3c(C4CC4)nnc3c3ccccc23)n1	0.92	32	3.1	9.7	–	–	–	–	Activity [9]: -13%; Activity [10]: 26%; Activity [11]: -15%
CC(Oc1nn2c(-c3ccccc3)nnc2c2ccccc12)c1ccccn1 (centres undefined)	140	960	320	520	25	–	–	–	Efficacy [12]: 36%
Cc1nnc2c3ccccc3c(OCc3ccccn3)nn12	29	900	81	470	–	–	–	–	Activity [14]: -38%
c1ccc(-c2nnc3c4ccccc4c(OCc4ccccn4)nn23)cc1	0.33	2.7	0.71	1.7	-16	-5	-5	-7	Efficacy [12]: -7%; Efficacy [17]: -16%
c1ccc(-c2nnc3c4c(c(OCc5ccccn5)nn23)CCCCC4)cc1	2.7	41	17	17	30	27	37	30	–
c1ccc(-c2nnc3c4c(c(OCc5ccccn5)nn23)C2CCC4CC2)cc1	1.2	–	12	26	38	23	18	51	half-life [19]: 1 h; bioavailability [20]: 33%; Cmax [21]: 179 ng/mL; Ki [22]: 71 nM
c1ccc(COc2nn3c(C4CC4)nnc3c3ccccc23)nc1	0.74	16	2.6	5.8	–	–	–	–	Activity [23]: -26%; Activity [11]: -20%
CC(C)c1nnc2c3ccccc3c(OCc3ccccn3)nn12	8	160	39	56	–	–	–	–	Activity [23]: -21%
c1ccc(-c2nnc3c4c(c(OCc5ccccn5)nn23)CCCC4)cc1	0.38	4.3	0.85	1.9	17	18	6	16	–
